Assay outcomes: PubChem, several laboratories
Most compounds without a hit are left out; they make up all but 3.2% or so of the library.
MEKK3 PB1 HTS – MEKK3-MEK5 PB1 interaction, increase or decrease | 1.4% of 290,000 active | bead-based flow cytometry, Alexa488-MEK5 binding to MEKK3; actives lie on both sides; 0 = blocked by unlabeled MEK5, 100 = vehicle | Q99759 | AID 1529 | binding response (% of control), % at 10 µM;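 active = binding response more than 3 SD above or below the average of its plate-row segment, actives on both sides; inconclusive = wells at one plate position flagged as instrument error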;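 also: Alexa488 bead fluorescence after subtracting the streptavidin-only scavenger bead signal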
MEKK2wt PB1 HTS – raises or lowers MEK5 binding to wildtype human MEKK2 PB1 domain; 1.1% of 290,000 active; bead flow cytometry, Alexa488-MEK5 binding to MEKK2 WT; actives lie on both sides; binding response (% of control), % at 10 µM; Q9Y2U5; in the data active = binding response below about 67% or above about 130%; inconclusive = no clear call, values can overlap the other calls; inactive = in between
UBC13 inh – blocks human UBC13 polyubiquitin chain formation; AID 485273; P61088; inhibition, % at 20 µM; 0.47% of 330,000 active; TR-FRET; in the data active = inhibition above about 45%, passing the limit was not always enough; inconclusive = no clear call, values can overlap the other calls
DSG3 Ab inh – blocks pemphigus antibody binding to human desmoglein-3; P32926; DSG3-coupled beads, scFv-anti-DSG3-GFP binding, flow cytometry; active compounds read low; binding (percent of control), % at 10 µM; 0.48% of 310,000 active; AID 588358;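 active = binding more than 3 SD below its plate's average and above zero; inconclusive = below that plate limit but binding exactly zero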;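 also: hits lower antibody fragment binding to DSG3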
Target sequence (P32926 whole entry, looked up, the tested form may be a part): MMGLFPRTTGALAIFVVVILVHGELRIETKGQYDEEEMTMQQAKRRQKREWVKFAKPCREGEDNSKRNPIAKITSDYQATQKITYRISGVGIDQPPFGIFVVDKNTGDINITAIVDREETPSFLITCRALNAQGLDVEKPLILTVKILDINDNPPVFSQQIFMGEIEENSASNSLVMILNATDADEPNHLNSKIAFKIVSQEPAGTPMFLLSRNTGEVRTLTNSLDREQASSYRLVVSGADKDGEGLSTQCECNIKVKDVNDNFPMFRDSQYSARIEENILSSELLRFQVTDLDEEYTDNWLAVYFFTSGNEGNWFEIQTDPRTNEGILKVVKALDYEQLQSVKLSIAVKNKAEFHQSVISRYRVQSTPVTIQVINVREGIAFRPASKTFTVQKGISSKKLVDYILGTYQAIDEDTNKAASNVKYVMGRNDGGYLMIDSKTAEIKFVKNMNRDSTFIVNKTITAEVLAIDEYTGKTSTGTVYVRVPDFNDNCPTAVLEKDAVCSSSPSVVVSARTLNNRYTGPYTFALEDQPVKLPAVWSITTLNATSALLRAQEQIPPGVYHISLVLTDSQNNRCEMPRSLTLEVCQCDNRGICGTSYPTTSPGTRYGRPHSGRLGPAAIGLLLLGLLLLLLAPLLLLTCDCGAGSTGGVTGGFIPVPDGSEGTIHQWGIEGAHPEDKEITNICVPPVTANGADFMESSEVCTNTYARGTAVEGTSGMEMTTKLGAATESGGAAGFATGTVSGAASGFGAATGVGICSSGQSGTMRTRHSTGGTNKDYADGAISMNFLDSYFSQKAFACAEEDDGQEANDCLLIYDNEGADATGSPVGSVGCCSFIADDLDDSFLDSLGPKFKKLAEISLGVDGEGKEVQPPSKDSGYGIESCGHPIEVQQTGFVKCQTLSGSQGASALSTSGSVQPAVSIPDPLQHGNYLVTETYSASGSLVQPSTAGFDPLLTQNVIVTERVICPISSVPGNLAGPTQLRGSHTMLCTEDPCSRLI
Apaf1 inhib – human Apaf-1 inhibition; O14727; reconstituted apoptosome caspase-3 activity, DEVD-Rh110 fluorescence; inhibition, % at 20 µM; 0.71% of 330,000 active; active = inhibition of at least 40% at 20 µM;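 also: plate controls were DMSO wells for no effect and DEVD-CHO caspase inhibitor wells for full effect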
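System: reconstituted apoptosome with Apaf-1, cytochrome c, caspase-9, procaspase-3, dATP; Signal: Rh110 fluorescence intensity; Schedule: 30 min compound preincubation, 50 min activation, room temperature; Reagent: cytochrome c trigger plus (Z-DEVD)2-Rh110 caspase-3 substrate.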
MEKK2mut PB1 HTS – signal of MEK5 binding to mutant human MEKK2 PB1 domain. 0.35% of 290,000 active. percent response, % at 10 µM. bead flow cytometry, Alexa488-MEK5 binding to MEKK2 mutant; in the data active = percent response above about 24%, passing the limit was not always enough
Casp3 UBC13 ctr – counter-screen for UBC13 inhibitors: human caspase-3 inhibition; shares compounds with UBC13 inh; Recombinant caspase-3, Caspase-Glo 3/7 luminescence, 60 min; inhibition, % at 20 µM; 4% of 1,400 active;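 active = mean inhibition across replicates above about 26%, limit read from the data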;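 also: plate controls were DMSO with caspase-3 for no effect and DMSO wells lacking enzyme for full effect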
UBC13 confirm – human UBC13 polyubiquitin inhibition, confirmed | shares compounds with UBC13 inh | UBC13 polyubiquitination, TR-FRET, biochemical | inhibition, % at 10 µM | 68% of 1,400 active | AID 488859; in the data active = inhibition above about 45%; inconclusive = no clear call, values can overlap the other calls
Apaf-1 inh conf – confirmation of Apaf-1 inhibitors | 25% of 1,800 active | shares compounds with Apaf1 inhib | AID 504614 | inhibition, % at 20 µM | reconstituted apoptosome, caspase-3 DEVD-Rh110 fluorescence;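 active = mean inhibition of at least 40% at 20 µM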;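 also: plate controls were DMSO wells for no effect and DEVD-CHO caspase inhibitor control wells for full effect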
Rh110 interf inh – counter-screen for Apaf-1 inhibitors: fluorescence interference. 1,800 tested, under 10 active. shares compounds with Apaf1 inhib. Rh110 fluorescence interference, quenched caspase reaction. activation (fluorescence interference), % at 20 µM;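 active = signal rise of 40% or more at 20 µM, treated as a fluorescence artifact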
Apaf1 inh interf – counter-screen for Apaf-1 inhibitors: fluorescence interference, dose response. 460 tested, under 10 active. fluorescence interference counterscreen, Apaf-1 assay format. shares compounds with Apaf1 inhib. IC50, µM; call rule not given here
* marks the source's active call; other numbers are inactive results; u = inconclusive; x = no result given.

SMILES	MEKK3 PB1 HTS	MEKK2wt PB1 HTS	UBC13 inh	DSG3 Ab inh	Apaf1 inhib	MEKK2mut PB1 HTS	Casp3 UBC13 ctr	UBC13 confirm	Apaf-1 inh conf	Rh110 interf inh	others
COC(=O)C1=C(C)N(Cc2ccccc2)C(=NCCc2c[nH]c3ccccc23)N[C@H]1c1cccc(C(F)(F)F)c1	x	x	74*	121	78*	x	1	86*	43*	0	Apaf1 inh interf=>100
CCN1CCN(S(=O)(=O)c2ccc(Cl)c(C(=O)N(C)Cc3cccs3)c2)CC1	x	x	49*	x	58*	x	-3	55*	31	1
CCC(C)[C@H]1CN=C(N)N1CCc1cc(C(F)(F)F)cc(C(F)(F)F)c1 (stereo partly specified)	98	102	79*	104	57*	3	-3	46*	22	-2
CC[C@@H](C)[C@@H]1CN([C@@H](C)CN2CCC[C@H]2CN2C(N)=NC[C@@H]2Cc2ccccc2)C(=N)N1CCCC1CCCC1	x	x	71*	x	62*	x	-2	73*	2	-2
CC1(C)CC(=O)C=C(c2n[nH]nc2-c2ccc(F)c(F)c2)C1	x	x	x	99	x	x	x	x	x	x
CCC[C@@H](CN1CCC[C@H]1CN1C(N)=NC[C@H]1C(C)C)N1C[C@@H](Cc2ccccc2)N(CCCC2CCCC2)C1=N	x	x	65*	124	46*	x	-3	47*	13	0
C[C@H]1CN(S(=O)(=O)c2c(F)cccc2F)CCN1S(=O)(=O)c1ccc2c(c1)OCCO2	x	x	10	105	14	x	x	x	x	x
COc1ccc(CCCN2CCC(CN3CCNC(=O)C3=O)CC2)cc1OC	x	x	x	114	x	x	x	x	x	x
COc1ccc(NC(=O)c2ccc(-c3ccc(-c4noc(C)n4)cc3C)cc2)cc1N1CCN(C)CC1	x	x	78*	113	57*	x	-4	45	26	2
C[C@H](CO)N1C[C@H](C)[C@@H](CN(C)Cc2ccc(C(=O)O)cc2)Oc2c(NS(=O)(=O)c3cn(C)cn3)cccc2C1=O	x	x	-14	99	3	x	x	x	x	x
CN(C)C/C=C/C(=O)Nc1cccc(-c2c[nH]c3ncnc(Oc4ccc(NC(=O)CC(=O)Nc5ccc(F)cc5)cc4F)c23)c1	x	x	112*	111	63*	x	3	117*	22	1
O=C(Cc1c(F)cccc1Cl)NNC(=O)c1ccccc1Cl	x	x	14	x	-14	x	x	x	x	x
C=CC(=O)Nc1ccc(N(C)c2ccnc(Nc3ccc(N4CCN(C)CC4)cc3)n2)cc1	x	x	85*	98	62*	x	2	77*	25	6
Cc1ccc(-c2nn3c(C)nnc3c3ccccc23)cc1S(=O)(=O)NCc1ccccc1	100	103	7	89	48*	0	x	x	72*	7	Apaf1 inh interf=>100
COc1cccc(-c2sc3ccc(OC)cc3c2-c2ccc(OCCN(C)C)cc2)c1	x	x	84*	112	75*	x	0	90*	23	20
O=C1c2ccccc2C(=O)N1C1C(=O)N2CCSC12C(=O)OCc1ccccc1 (stereo unspecified)	x	x	x	101	x	x	x	x	x	x
COc1ccc(N2CCN(CCCNC(=O)CCC(=O)N3CCOc4ccc(Cl)cc43)CC2)cc1	101	131	12	99	3	8	x	x	x	x
C#CCOCCOCCOCCNc1nc(N2CCN(C(=O)[C@H](CCCCN)n3cc([C@@H](N)[C@H](C)CC)nn3)CC2)nc(N2CCN(C(=O)[C@H](CCCCN)n3cc([C@@H](N)CC(N)=O)nn3)CC2)n1	x	x	99*	107	44*	x	-1	107*	0	-3
O=C(O)CC(C(=O)O)N1C(=O)/C(=C/C=C/c2ccco2)SC1=S (stereo unspecified)	81	81	74*	77	85*	-24	2	48*	49*	1	Apaf1 inh interf=>100
COCCN1CC(C(=O)N2CCC(Oc3ccccc3OC)CC2)CCC1=O (stereo unspecified)	102	107	-7	100	-9	10	x	x	x	x
COc1ccc(C2=Nn3c(nnc3-c3ccccc3F)SC2)cc1OC1CCCC1	x	x	55*	x	47*	x	7	40	23	9
Nc1c(C(=O)NCc2ccc3c(c2)OCO3)c2nc3ccccc3nc2n1CCCN1CCOCC1	107	117	1	116	90*	9	x	x	44*	10	Apaf1 inh interf=>100
COc1ccc(-c2cc(C3CC3)nc(SCC(=O)c3cccs3)c2C#N)cc1	93	110	2	104	18	5	x	x	x	x
CCCn1cnc2c(SCc3ccccc3Cl)nc(N)nc21	x	x	x	119	x	x	x	x	x	x
CC[C@@H](C)[C@@H]1CN([C@@H](C)CN2CCC[C@H]2CN2C(N)=NC[C@@H]2Cc2ccccc2)C(=N)N1CCc1ccc(Cl)c(Cl)c1	x	x	76*	107	71*	x	2	70*	6	6
SMILES	MEKK3 PB1 HTS	MEKK2wt PB1 HTS	UBC13 inh	DSG3 Ab inh	Apaf1 inhib	MEKK2mut PB1 HTS	Casp3 UBC13 ctr	UBC13 confirm	Apaf-1 inh conf	Rh110 interf inh	others
CCN(CC)CCNC(=O)c1ccc(NC(=O)c2cn(-c3ccc(F)cc3)nc2-c2cccc(OC)c2)cc1	108	222*	92*	108	45*	51*	-2	115*	22	7
COc1ccc(NCC(=O)N/N=C/C=C\c2ccccc2)cc1	98	98	-4	80	1	1	x	x	x	x
OC(c1ccccc1)(c1ccccc1)c1nccc2ccccc12	x	x	x	122	x	x	x	x	x	x
CC(C)CC(=O)N1CC=CC[C@@H](c2ccc(Cl)cc2)N(Cc2ccc(Cl)cc2)C(=O)[C@@H]1Cc1ccccc1	x	x	x	109	x	x	x	x	x	x
O=C(Nc1c(C(=O)N2CCN(c3ccccn3)CC2)oc2ccccc12)c1cccc([N+](=O)[O-])c1	97	94	-8	98	6	-2	x	x	x	x
CCCCN1CC(C)(C)[C@H](CC(=O)NC)C1=O	x	x	x	111	x	x	x	x	x	x
COc1ccc(S(=O)(=O)N2CCCOC2CNC(=O)C(=O)NCc2cccnc2)cc1 (stereo unspecified)	102	105	6	102	-16	6	x	x	x	x
COc1ccc(C(CNC(=O)c2oc3ccc(OC)cc3c2C)N2CCCC2)cc1 (stereo unspecified)	x	x	43	115	16	x	x	x	x	x
COc1cc2sc(-c3ccccc3OC)c(-c3ccc(OCCN4CCCCC4)cc3)c2cc1OC	x	x	76*	117	66*	x	-1	74*	25	12
O=[N+]([O-])c1cc(CN2CCCC2)c2cccnc2c1O	99	101	x	92	x	0	x	x	x	x
